# Reference: publication PMC7249612 (Biochemistry, 2016)
# Tests used:
# LoxA [1] = experiment: LoxA secondary product profile; type: biochemical, Pseudomonas aeruginosa; settings: 10 μM substrate, pH 7.0
# LoxA [2] = experiment: LoxA substrate preference; type: biochemical, Pseudomonas aeruginosa; settings: initial rate at 10 μM substrate, pH 7.0, relative to AA
# Method in brief: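 His6-tagged LoxA was expressed in E. coli BL21(DE3), purified on Ni-NTA, and dosed by iron content. About 7 nM enzyme started each reaction. Each fatty acid substrate was C18 HPLC-purified and used at 10 μM in 25 mM HEPES pH 7.0 without Triton X-100. Initial rate of conjugated diene formation was followed at 234 nm (ε 25000 M−1cm−1) and expressed relative to the AA rate.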
# LoxA [3] = type: biochemical, Pseudomonas aeruginosa; settings: for Kcat / Km: substrate of LoxA, 25 mM HEPES pH 7.0
# LoxA [4] = experiment: LoxA inhibition, manual cuvette assay; type: biochemical, Pseudomonas aeruginosa; settings: for single-point screen inhibition percentage, LoxA: 25 μM inhibitor, 10 μM AA; for selectivity for LoxA versus human LOX isozymes: from single-point screens at 25 μM
# 15-LOX-1 = molecular target: T1, 15-LOX-1 (Homo sapiens, UniProt P16050); experiment: Human LOX isozyme specificity screen, 15-LOX-1; type: biochemical; settings: 25 μM inhibitor, 10 μM AA
# T1 sequence (P16050 1-662): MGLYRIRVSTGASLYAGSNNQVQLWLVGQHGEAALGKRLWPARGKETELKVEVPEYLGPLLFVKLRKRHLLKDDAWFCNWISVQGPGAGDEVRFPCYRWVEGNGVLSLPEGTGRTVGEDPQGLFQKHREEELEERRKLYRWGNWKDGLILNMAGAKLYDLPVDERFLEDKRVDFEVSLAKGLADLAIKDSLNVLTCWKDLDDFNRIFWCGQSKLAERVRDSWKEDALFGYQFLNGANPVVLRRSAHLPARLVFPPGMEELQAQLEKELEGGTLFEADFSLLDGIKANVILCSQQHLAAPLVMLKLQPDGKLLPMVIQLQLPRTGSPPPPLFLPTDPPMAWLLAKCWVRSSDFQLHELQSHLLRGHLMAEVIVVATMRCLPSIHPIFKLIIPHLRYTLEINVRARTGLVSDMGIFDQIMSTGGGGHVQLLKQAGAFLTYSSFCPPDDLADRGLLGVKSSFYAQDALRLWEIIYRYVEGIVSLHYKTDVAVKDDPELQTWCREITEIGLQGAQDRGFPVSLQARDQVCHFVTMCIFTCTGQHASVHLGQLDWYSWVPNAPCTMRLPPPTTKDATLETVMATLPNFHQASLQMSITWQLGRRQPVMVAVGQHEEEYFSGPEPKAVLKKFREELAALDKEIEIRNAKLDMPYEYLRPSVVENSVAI
# 12-LOX = molecular target: T2, 12-LOX (Homo sapiens, UniProt P18054); experiment: Human LOX isozyme specificity screen, 12-LOX; type: biochemical; settings: 25 μM inhibitor, 10 μM AA
# T2 sequence (P18054 1-663): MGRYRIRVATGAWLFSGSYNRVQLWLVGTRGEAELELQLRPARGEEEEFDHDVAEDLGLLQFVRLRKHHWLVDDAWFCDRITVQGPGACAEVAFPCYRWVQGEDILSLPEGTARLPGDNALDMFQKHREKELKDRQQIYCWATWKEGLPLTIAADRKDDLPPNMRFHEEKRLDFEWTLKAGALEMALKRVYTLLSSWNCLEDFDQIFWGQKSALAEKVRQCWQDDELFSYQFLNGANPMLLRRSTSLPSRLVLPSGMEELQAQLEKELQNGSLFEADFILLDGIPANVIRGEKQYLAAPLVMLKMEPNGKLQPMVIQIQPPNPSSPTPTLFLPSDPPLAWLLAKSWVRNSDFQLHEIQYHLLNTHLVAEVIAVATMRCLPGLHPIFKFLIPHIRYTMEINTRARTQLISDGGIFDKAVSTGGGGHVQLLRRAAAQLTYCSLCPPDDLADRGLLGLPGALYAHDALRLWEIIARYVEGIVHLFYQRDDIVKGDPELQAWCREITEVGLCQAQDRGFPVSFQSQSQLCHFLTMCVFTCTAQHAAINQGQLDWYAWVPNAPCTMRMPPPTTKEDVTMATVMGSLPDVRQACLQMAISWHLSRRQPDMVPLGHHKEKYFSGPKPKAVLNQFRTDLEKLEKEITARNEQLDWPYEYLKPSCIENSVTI
# 5-LOX = molecular target: T3, 5-LOX (Homo sapiens, UniProt P09917); experiment: Human LOX isozyme specificity screen, 5-LOX; type: biochemical; settings: 25 μM inhibitor, 10 μM AA
# T3 sequence (P09917 1-674): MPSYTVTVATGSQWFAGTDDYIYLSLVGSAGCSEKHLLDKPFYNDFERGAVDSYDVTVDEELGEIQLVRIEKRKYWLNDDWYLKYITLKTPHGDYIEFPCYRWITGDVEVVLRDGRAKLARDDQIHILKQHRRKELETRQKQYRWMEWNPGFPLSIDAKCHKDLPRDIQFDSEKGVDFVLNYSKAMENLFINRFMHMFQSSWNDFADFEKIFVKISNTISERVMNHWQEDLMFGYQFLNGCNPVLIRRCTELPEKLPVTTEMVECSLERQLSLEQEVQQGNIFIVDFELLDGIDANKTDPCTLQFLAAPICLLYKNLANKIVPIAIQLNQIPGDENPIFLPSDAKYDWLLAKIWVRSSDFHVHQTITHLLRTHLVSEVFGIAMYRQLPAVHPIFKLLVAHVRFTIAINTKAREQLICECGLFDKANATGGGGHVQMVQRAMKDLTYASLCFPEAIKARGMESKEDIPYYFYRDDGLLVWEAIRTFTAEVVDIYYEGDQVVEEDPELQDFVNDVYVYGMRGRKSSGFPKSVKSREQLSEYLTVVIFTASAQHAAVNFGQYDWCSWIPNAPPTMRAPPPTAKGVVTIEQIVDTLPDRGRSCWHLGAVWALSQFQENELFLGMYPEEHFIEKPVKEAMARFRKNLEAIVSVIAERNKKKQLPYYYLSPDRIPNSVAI
# 15-LOX-2 = molecular target: T4, 15-LOX-2 (Homo sapiens, UniProt O15296); experiment: Human LOX isozyme specificity screen, 15-LOX-2; type: biochemical; settings: 25 μM inhibitor, 10 μM AA
# T4 sequence (O15296 1-676): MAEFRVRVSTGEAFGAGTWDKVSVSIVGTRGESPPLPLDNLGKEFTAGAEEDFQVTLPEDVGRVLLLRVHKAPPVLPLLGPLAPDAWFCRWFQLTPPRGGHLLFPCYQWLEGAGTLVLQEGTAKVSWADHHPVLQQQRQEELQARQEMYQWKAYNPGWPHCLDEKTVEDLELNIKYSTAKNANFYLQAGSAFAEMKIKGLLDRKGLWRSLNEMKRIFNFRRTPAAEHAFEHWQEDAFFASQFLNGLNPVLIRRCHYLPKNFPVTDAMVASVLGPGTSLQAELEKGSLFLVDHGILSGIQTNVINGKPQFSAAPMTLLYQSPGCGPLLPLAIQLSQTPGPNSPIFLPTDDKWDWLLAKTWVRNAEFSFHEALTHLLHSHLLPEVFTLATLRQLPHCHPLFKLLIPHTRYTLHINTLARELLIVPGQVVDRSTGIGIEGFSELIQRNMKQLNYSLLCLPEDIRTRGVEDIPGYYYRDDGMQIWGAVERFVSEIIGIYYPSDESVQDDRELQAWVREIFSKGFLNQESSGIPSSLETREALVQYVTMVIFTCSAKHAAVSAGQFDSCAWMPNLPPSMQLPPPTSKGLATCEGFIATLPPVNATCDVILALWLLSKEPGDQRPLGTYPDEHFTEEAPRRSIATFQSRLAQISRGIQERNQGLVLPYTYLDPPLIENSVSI
Structure (SMILES),% AA Rate (10 μM) (LoxA [2]),"single-point screen inhibition percentage, LoxA (LoxA [4]) [%]","single-point screen inhibition percentage, 15-LOX-l (15-LOX-1) [%]","single-point screen inhibition percentage, 12-LOX (12-LOX) [%]","single-point screen inhibition percentage, 5-LOX (5-LOX) [%]","single-point screen inhibition percentage, 15-LOX-2 (15-LOX-2) [%]",further results
CCCCC/C=C\C/C=C\C/C=C\C=C\[C@@H](O)CCCC(=O)O [5-HETE],,,,,,,"times slower relative to the Kcat with AA (LoxA [1]): 100,000 times"
"CCCCCC=CCC=CCC=CC=CC(CCCC(=O)O)OO (stereo not drawn) [5-HpETE, 5-hydroperoxyeicosatetraenoic acid]",,,,,,,"times slower relative to the Kcat with AA (LoxA [1]): 100,000 times"
CC/C=C\C/C=C\C/C=C\CCCCCCCC(=O)O [ALA],78(10) %,,,,,,
"CCCCC/C=C\C/C=C\C/C=C\CCCCCCC(=O)O [DGLA, Dihomo-gamma-linolenic acid]",44(10) %,,,,,,
CC/C=C\C/C=C\C/C=C\C/C=C\C/C=C\C/C=C\CCC(=O)O [DHA],72(10) %,,,,,,
CCCCC/C=C\C/C=C\CCCCCCCCCC(=O)O [EDA],33(10) %,,,,,,
CC/C=C\C/C=C\C/C=C\C/C=C\C/C=C\CCCC(=O)O [EPA],61(10) %,,,,,,
CCCCC/C=C\C/C=C\C/C=C\CCCCC(=O)O [GLA],44(10) %,,,,,,
"CCCCC/C=C\C/C=C\CCCCCCCC(=O)O [LA, linoleic acid]",72(10) %,,,,,,"KIE for Kcat (LoxA [3]; noncompetitive, LA versus perdeuterated LA): 32 +/− 6; Kcat (LoxA [3]): 28 (2) s^−1; Km (LoxA [3]): 7 µM"
Nc1ncnc2c1c(-c1ccc(Oc3ccccc3)cc1)cn2C1CCCC1 [NCGC00015280],,86,51,38,42,0,
Fc1ccc(C(OCCN2CCN(CCCc3ccccc3)CC2)c2ccc(F)cc2)cc1 [NCGC00015300],,83,65,48,41,13,
O=C1NCN(c2ccccc2)C12CCN(CCCC(c1ccc(F)cc1)c1ccc(F)cc1)CC2 [NCGC00015424],,87,76,63,74,21,selectivity for LoxA versus human LOX isozymes (LoxA [4]): selectivity towards LoxA over 12-LOX and 15-LOX-2 and not the other human isozymes
O=c1[nH]c2ccccc2n1C1CCN(CCCC(c2ccc(F)cc2)c2ccc(F)cc2)CC1 [NCGC00015802],,90,69,50,80,16,"selectivity for LoxA versus human LOX isozymes (LoxA [4]): selectivity towards LoxA over 12-LOX, 15-LOX-1, and 15-LOX-2"
Fc1ccc(C(c2ccc(F)cc2)N2CCN(C/C=C\c3ccccc3)CC2)cc1 [NCGC00018102],,86,65,25,96,0,"selectivity for LoxA versus human LOX isozymes (LoxA [4]): selectivity towards LoxA over 12-LOX, 15-LOX-1, and 15-LOX-2; IC50 (LoxA [4]; read-out: LoxA IC50, manual cuvette assay, pH 7.0, 10 μM AA): 4.5 ± 0.4 µM"
CC/C(=C(\c1ccccc1)c1ccc(OCCN(C)C)cc1)c1ccccc1 [NCGC00024928],,82,73,39,79,8,
COC(=O)[C@H]1[C@H]2C[C@@H]3c4[nH]c5cc(OC)ccc5c4CCN3C[C@H]2C[C@@H](OC(=O)c2cc(OC)c(OC)c(OC)c2)[C@@H]1OC [NCGC00091250],,69,57,23,37,5,
CN[C@H]1CC[C@@H](c2ccc(Cl)c(Cl)c2)c2ccccc21.Cl [NCGC00092386],,76,51,26,83,5,
CC(C)(C)c1ccc(C(=O)CCCN2CCC(OC(c3ccccc3)c3ccccc3)CC2)cc1 [NCGC00164603],,95,76,33,23,0,
O=C(CCCCCN1CCN(c2ccccc2-c2ccccc2)CC1)NC1CCCc2ccccc21 (stereo not drawn) [NCGC00186032],,87,57,36,78,5,
"CC(Cc1ccc(O)c(O)c1)C(C)Cc1ccc(O)c(O)c1 (stereo not drawn) [NDGA, nordihydroguaiaretic acid, reference compound]",,,,,,,IC50 value against LoxA (LoxA [4]; compared with the human enzymes): comparable to the values obtained against the human enzymes
CCCCC/C=C\C/C=C\CCCCCCCC(=O)O [d31-LA],,,,,,,Kcat (LoxA [3]): 0.9 (0.1) s^−1; Km (LoxA [3]): 100 µM
